Laboratory results taken from ChEMBL document CHEMBL1124600, “Synthesis and biological properties of purine and pyrimidine 5'-deoxy-5'-(dihydroxyphosphinyl)-beta-D-ribofuranosyl analogues of AMP, GMP, IMP, and CMP” (J Med Chem, 1989).
Calls of active or inactive are those of the source. The calls are words filed in the database; no cut-off is given here.

Columns and labels:
[1] = tested on: L1210; assay: Antitumor activity at <=100 uM determined in a 3-5 days culture of L1210 murine leukemia; NA = no activity was shown; assay type: functional, cell-based; settings: Mus musculus
In short: (§1)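 Wells seeded at (5–10) × 10³ cells with compound at 0.1–100 μM, triplicate wells, 37 °C. L1210 and WI-L2 ran 3 days, CCRF-CEM 4 days, Lovo/L 5 days. MTT was then added for 2 h and formazan dissolved in 2-propanol/0.04 M HCl before absorbance reading. ID50 is the concentration giving 50% of control growth.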

[2] = tested on: Human alphaherpesvirus 2; assay: Antiviral activity at <=320 uM determined in a culture of Herpes simplex virus type 2; IA = inactive; assay type: functional, organism-based
[3] = tested on: Influenza A virus; assay: Antiviral activity at <=320 uM determined in a culture of Influenza A; IA = inactive; assay type: functional, organism-based; settings: unidentified influenza virus
[4] = tested on: Visna-maedi virus; assay: Antiviral activity at <=320 uM determined in a culture of Visna virus; IA = inactive; assay type: functional, organism-based
[5] = tested on: Enterovirus; assay: Antiviral activity at <=320 uM determined in a culture of Rhinovirus type 1-A; IA = inactive; assay type: functional, organism-based
[6] = tested on: CCRF-CEM; assay: Antitumor activity at <=100 uM determined in a 3-5 days culture of CCRF-CEM(human T cell leukemia); NA = no activity was shown; assay type: functional, cell-based; in short: as §1
[7] = tested on: unidentified adenovirus; assay: Antiviral activity at <=320 uM determined in a culture of Adenovirus type 2; IA = inactive; assay type: functional, organism-based
[8] = tested on: LoVo; assay: Antitumor activity at <=100 uM determined in a 3-5 days culture of LOVO/L (human colon carcinoma); NA = no activity was shown; assay type: functional, cell-based; in short: as §1
[9] = tested on: WIL2; assay: Antitumor activity at <=100 uM determined in a 3-5 days culture of WI-L2 […]; NA = no activity was shown; assay type: functional, cell-based; in short: as §1
[10] = tested on: WIL2; assay: Antitumor activity at <=100 uM determined in a 3-5 days culture of WI-L2 (human B-ltmphoblast); NA = no activity was shown; assay type: functional, cell-based; in short: as §1
[11] = Percent of phosphorylated forms of compound at 4 hr after phosphorylation by nucleoside monophosphate kinase; settings: Bos taurus
[12] = tested on: Enterovirus; assay: Antiviral activity at 100 uM determined in a culture of Rhinovirus type 1-A; IA = inactive; assay type: functional, organism-based
[13] = tested on: Human respirovirus 3; assay: Antiviral activity at 10-30 uM determined in a culture of Parainfluenza virus type 3; IA = inactive; assay type: functional, organism-based
[14] = tested on: unidentified adenovirus; assay: Antiviral activity at 100 uM determined in a culture of Adenovirus type 2; IA = inactive; assay type: functional, organism-based
[15] = tested on: Human alphaherpesvirus 2; assay: Antiviral activity at 1-3 uM determined in a culture of Herpes simplex virus type 2; IA = inactive; assay type: functional, organism-based
[16] = tested on: Visna-maedi virus; assay: Antiviral activity at 1-3 uM determined in a culture of Visna virus; IA = inactive; assay type: functional, organism-based
[17] = tested on: Influenza A virus; assay: Antiviral activity at 10-30 uM determined in a culture of Influenza A; IA = inactive; assay type: functional, organism-based; settings: unidentified influenza virus

| SMILES | Activity [1] | Activity [2] | Activity [3] | Activity [4] | Activity [5] | Activity [6] | Activity [7] | Activity [8] | Activity [9] | Activity [10] | % nucleotide present [11] [%] | Activity [12] | Activity [13] | Activity [14] | Activity [15] | Activity [16] | Activity [17] |
| --- | --- | --- | --- | --- | --- | --- | --- | --- | --- | --- | --- | --- | --- | --- | --- | --- | --- |
| O=P(O)(O)C[C@H]1OC(n2cnc3c(O)ncnc32)[C@H](O)[C@@H]1O (stereo partly drawn) | inactive | inactive | inactive | inactive | inactive | inactive | inactive | inactive | inactive | – | – | – | – | – | – | – | – |
| Nc1ccn(C2O[C@H](CP(=O)(O)O)[C@@H](O)[C@H]2O)c(=O)n1 (stereo partly drawn) | inactive | inactive | inactive | inactive | inactive | inactive | inactive | inactive | – | inactive | 87 | – | – | – | – | – | – |
| NC(=O)c1ncn([C@@H]2O[C@H](CO)[C@@H](O)[C@H]2O)n1 | – | – | – | – | – | – | – | – | – | – | – | inactive | inactive | inactive | inactive | inactive | inactive |
| Nc1nc(O)c2ncn(C3O[C@H](CP(=O)(O)O)[C@@H](O)[C@H]3O)c2n1 (stereo partly drawn) | inactive | inactive | inactive | inactive | inactive | inactive | inactive | inactive | – | inactive | – | – | – | – | – | – | – |
| O=c1ccn(C2O[C@H](CP(=O)(O)O)[C@@H](O)[C@H]2O)c(=O)[nH]1 (stereo partly drawn) | inactive | inactive | inactive | inactive | inactive | inactive | inactive | inactive | – | inactive | – | – | – | – | – | – | – |
